These results are taken from ChEMBL document CHEMBL4190245, “Caffeic Acid Phenethyl Ester from the Twigs of Cinnamomum cassia Inhibits Malignant Cell Transformation by Inducing c-Fos Degradation” (J Nat Prod, 2017).

Calls of active or inactive are those of the source. The calls are words filed in the database; no cut-off is given here.

The species named for data set [1] is Mus musculus. The data set can be described thus: Inhibition of EGF-induced c-fos mRNA expression in mouse JB6 P+ cells at 0.5 to 1 uM preincubated for 1 hr followed by EGF stimulation and measured after 15 mins by real-time PCR method. In kind it is functional, cell-based. The essentials:
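Compound given 1 h before EGF (10 ng/mL); total RNA extracted 15 min later, reverse-transcribed and c-fos quantified by SYBR Green real-time PCR (95 °C 10 min, then 40 cycles of 95 °C 15 s and 59 °C 1 min); n = 3.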

For data set [2], the species on record is Mus musculus. The data set can be described thus: Induction of proteasome-mediated c-fos degradation in EGF-stimulated mouse JB6 P+ cells assessed as reduction in c-fos protein level at 1 uM preincubated for 1 hr followed by EGF stimulation for 15 mins in presence of 10 uM proteasome inhibitor MG132 by Western blot method. The essentials:
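Cells serum-starved 24 h, pretreated with MG132 (10 μM) plus compound (0.5 and 1 μM), collected 15 min after EGF (10 ng/mL); lysates immunoblotted for c-Fos.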
(In western blotting, separated proteins are transferred to a membrane and probed.)

For data set [3], the species on record is Mus musculus. The data set can be described thus: Inhibition of TPA-induced mouse JB6 P+ cells transformation after 14 days by microscopy based soft agar assay. The data set is classed as functional. The essentials: (§1)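 Soft agar: 8 × 10^3 cells/mL in 0.3% BME top agar with 10% FBS, compound and EGF or TPA, layered over 0.5% agar in BME with 10% FBS and the same additions; kept 1 to 2 weeks at 37 °C in 5% CO2, colonies counted by microscope; triplicate means ± SD.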

The species named for data set [4] is Mus musculus. The data set can be described thus: Inhibition of EGF-induced cell cycle progression in mouse epidermal JB6 P+ cells assessed as accumulation at G1 phase at 0.25 to 1 uM preincubated for 1 hr followed by EGF challenge measured after 24 hrs by propidium iodide staining-based FACS analysis. In kind it is functional. A digest of the protocol: (§2)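 Seeded at 1.5 × 10^5 cells per 60 mm dish, starved 24 h in 0.1% FBS MEM, pretreated 1 h with compound, then EGF (10 ng/mL) for 24 h; cells fixed in cold 70% ethanol overnight, stained with RNase A and propidium iodide for 30 min at room temperature, analysed by flow cytometry; n = 3.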
(In flow cytometry, cells or beads pass a laser one at a time.)

The species named for data set [5] is Mus musculus. The data set can be described thus: Inhibition of ERK phosphorylation at T202/Y204 residue in EGF-stimulated mouse JB6 P+ cells at 0.5 to 1 uM preincubated for 1 hr followed by EGF stimulation and measured after 15 mins by Western blot method. A digest of the protocol: (§3)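 JB6 P+ cells were serum-starved 24 h, pretreated 1 h with compound (0.5 and 1 μM), then stimulated with EGF (10 ng/mL) and harvested after 15 min. Lysates (10−60 μg protein) were run on SDS-PAGE and immunoblotted for phospho or total proteins, with chemiluminescent detection.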

For data set [6], the target named is Transcription factor Jun (Mus musculus) (UniProt P05627). The data set can be described thus: Effect on phosphorylated c-jun in EGF-stimulated mouse JB6 P+ cells at 0.25 to 1 uM preincubated for 1 hr followed by EGF stimulation. A digest of the protocol:
(§4)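 The TransAM AP-1 family ELISA was run on cell extracts: wells coated with AP-1 binding oligonucleotide, probed with a c-Fos or p-c-Jun specific primary antibody, then an HRP secondary, and absorbance read at 450 nm; n = 3.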

Data set [7] is filed under the species Mus musculus. The data set can be described thus: Inhibition of EGF-induced mouse JB6 P+ cells transformation after 12 days by microscopy based soft agar assay. The data set is classed as functional. A digest of the protocol: as §1
Data set [8] is filed under the species Mus musculus. The data set can be described thus: Inhibition of EGF-induced cell cycle progression in mouse epidermal JB6 P+ cells assessed as reduction in accumulation at G2/M phase at 0.25 to 1 uM preincubated for 1 hr followed by EGF challenge and measured after 24 hrs by propidium iodide staining-based FACS analysis. The data set is classed as functional. A digest of the protocol:
as §2

For data set [9], the species on record is Mus musculus. The data set can be described thus: Inhibition of RSK phosphorylation at T359/S363 residue in EGF-stimulated mouse JB6 P+ cells at 0.5 to 1 uM preincubated for 1 hr followed by EGF stimulation and measured after 15 mins by Western blot method. The essentials:
as §3

Data set [10] in a line: Cytotoxicity against mouse JB6 P+ cells up to 10 uM after 24 to 48 hrs by CellTiter96 AQueous one solution assay. In kind it is cell-based. A digest of the protocol:
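JB6 P+ cells seeded, incubated overnight, then switched to 0.1% FBS MEM and compound added; viability read by MTS reagent at 24 and 48 h; triplicate samples, means ± standard deviation.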

For data set [11], the species on record is Mus musculus. The data set can be described thus: Induction of proteasome-mediated c-fos degradation in EGF-stimulated mouse JB6 P+ cells assessed as reduction in c-fos protein level at 1 uM preincubated for 1 hr followed by EGF stimulation for 15 mins by Western blot method. A digest of the protocol: as §3
For data set [12], the species on record is Mus musculus. The data set can be described thus: Induction of proteasome-mediated c-fos degradation in EGF-stimulated mouse JB6 P+ cells assessed as reduction in c-fos activity at 0.25 to 1 uM preincubated for 1 hr followed by EGF stimulation. The essentials: as §4
For data set [13], the species on record is Mus musculus. The data set can be described thus: Induction of proteasome-mediated c-fos degradation in EGF-stimulated mouse JB6 P+ cells assessed as inhibition of c-fos phosphorylation at S32 residue at 0.5 to 1 uM preincubated for 1 hr followed by EGF stimulation and measured after 15 mins by Western blot method. A digest of the protocol: as §3
The species entered for data set [14] is Mus musculus. The data set can be described thus: Induction of proteasome-mediated c-fos degradation in EGF-stimulated mouse JB6 P+ cells assessed as reduction in total c-fos protein level at 0.5 to 1 uM preincubated for 1 hr followed by EGF stimulation and measured after 15 mins by Western blot method. The essentials:
as §3

Data set [15] is filed under the species Mus musculus. The data set can be described thus: Inhibition of CREB phosphorylation at S133 residue in EGF-stimulated mouse JB6 P+ cells at 0.5 to 1 uM preincubated for 1 hr followed by EGF stimulation and measured after 15 mins by Western blot method. A digest of the protocol:
as §3

Data set [16] is filed under the species Mus musculus. The data set can be described thus: Inhibition of EGF-induced mouse JB6 P+ cells transformation at 0.25 to 2 uM after 12 days by microscopy based soft agar assay. In kind it is functional. A digest of the protocol: as §1
The species named for data set [17] is Mus musculus. The data set can be described thus: Inhibition of EGF-induced cell cycle progression in mouse epidermal JB6 P+ cells assessed as accumulation at G1 phase at 0.5 to 1 uM preincubated for 1 hr followed by EGF challenge measured after 24 hrs by propidium iodide staining-based FACS analysis. In kind it is functional. The essentials: as §2
The species named for data set [18] is Mus musculus. The data set can be described thus: Induction of proteasome-mediated c-fos degradation (unknown origin) expressed in EGF-stimulated mouse JB6 P+ cells co-expressing AP1-lucifearse assessed as inhibition of AP-1 activation preincubated for 1 hr followed by EGF stimulation for 4 hrs by luciferase reporter gene assay. The data set is classed as cell-based. The essentials: (§5)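 JB6 P+ cells stably carrying an AP-1 luciferase reporter (kept in 5% FBS MEM with 200 μg/mL G418) were starved 24 h in 0.1% FBS MEM, given compound 1 h before EGF (10 ng/mL) or TPA (20 ng/mL), lysed in phosphate/Triton buffer pH 7.8 and read for firefly luciferase; n = 3.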
A general note: In a reporter assay the amount or activity of a reporter protein is the signal.

For data set [19], the species on record is Mus musculus. The data set can be described thus: Induction of proteasome-mediated c-fos degradation (unknown origin) expressed in TPA-stimulated mouse JB6 P+ cells co-expressing AP1-lucifearse assessed as inhibition of AP-1 activation preincubated for 1 hr followed by TPA stimulation for 4 hrs by luciferase reporter gene assay. In kind it is cell-based. The essentials:
as §5

Data set [20] is filed under the species Mus musculus. The data set can be described thus: Inhibition of TPA-induced mouse JB6 P+ cells transformation at 0.25 to 2 uM after 14 days by microscopy based soft agar assay. The data set is classed as functional. A digest of the protocol: as §1
The species entered for data set [21] is Mus musculus. The data set can be described thus: Inhibition of EGF-induced cell cycle progression in mouse epidermal JB6 P+ cells assessed as reduction in accumulation at G2/M phase at 0.5 to 1 uM preincubated for 1 hr followed by EGF challenge and measured after 24 hrs by propidium iodide staining-based FACS analysis. The data set is classed as functional. A digest of the protocol:
as §2

Sequence of Transcription factor Jun (Mus musculus) (P05627 whole entry): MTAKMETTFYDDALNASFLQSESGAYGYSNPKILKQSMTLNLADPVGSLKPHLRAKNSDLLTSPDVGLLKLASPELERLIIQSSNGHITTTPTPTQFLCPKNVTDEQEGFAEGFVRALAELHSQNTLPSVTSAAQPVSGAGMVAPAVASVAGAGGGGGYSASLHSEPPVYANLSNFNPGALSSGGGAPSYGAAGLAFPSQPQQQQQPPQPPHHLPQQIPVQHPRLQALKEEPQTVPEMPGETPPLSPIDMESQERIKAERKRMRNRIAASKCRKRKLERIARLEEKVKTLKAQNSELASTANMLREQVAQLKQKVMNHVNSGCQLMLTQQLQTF

With `O=C(/C=C/c1ccc(O)c(O)c1)OCCc1ccccc1` [CAFFEIC ACID PHENETHYL ESTER], the inhibition entry in the data set filed under Mus musculus [1], in the data set listed under Mus musculus [5], in the data set filed under Mus musculus [9] and in the data set filed under Mus musculus [15] was “inactive” in each case. In addition, the result (in the data set listed under Mus musculus [2]; in data set [6]) was inactive. Besides, the inhibition result in the data set listed under Mus musculus [3] and in the data set filed under Mus musculus [7] was “Dose-dependent effect” in each case. Also, the inhibition result in the data set listed under Mus musculus [4] and in the data set listed under Mus musculus [8] was “Active” throughout. The Activity entry in [10] is on record as “Non-Toxic”. Besides, the result in the data set listed under Mus musculus [11], in the data set filed under Mus musculus [12], in the data set filed under Mus musculus [13] and in the data set filed under Mus musculus [14] was Active.
`O=C(O)/C=C/c1ccc(O)c(O)c1` [CAFFEIC ACID]: the inhibition result in the data set listed under Mus musculus [16], in the data set filed under Mus musculus [17], in the data set filed under Mus musculus [20] and in the data set filed under Mus musculus [21] was “inactive” in each case. Also, the outcome in the data set filed under Mus musculus [18], in the data set filed under Mus musculus [19], in the data set filed under Mus musculus [13] and in the data set filed under Mus musculus [14] was inactive. Besides, the Activity entry in [10] was “Non-Toxic”.
